Measurements: ChEMBL document CHEMBL1944580, “Synthesis of novel sulfonamide-1,2,4-triazoles, 1,3,4-thiadiazoles and 1,3,4-oxadiazoles, as potential antibacterial and antifungal agents. Biological evaluation and conformational analysis studies” (2012)
Values after ≈ are worked out from the molar mass of the structure shown.

What was measured:
Staphylococcus aureus [1] = experiment: Antibacterial activity against Staphylococcus aureus ATCC 6538 after 24 hrs by micro dilution method; type: functional; conditions: ATCC 6538, 24 h
Outline: (§1)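 Microdilution MIC in 96-well plates. Bacterial suspensions adjusted in sterile saline to 1.0 × 10^5 CFU/ml, giving 1.0 × 10^4 cfu per well in LB broth. Compounds tested at up to 1 mg/ml. Plates incubated 24 h. MIC taken as the lowest concentration with no visible growth under a binocular microscope. OD at 655 nm was also read against a blank and the positive control. Streptomycin and ampicillin were the positive controls.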

Bacillus cereus [2] = experiment: Antibacterial activity against Bacillus cereus clinical isolate after 24 hrs by micro dilution method; type: functional; outline: as §1
Micrococcus flavus [3] = experiment: Antibacterial activity against Micrococcus flavus ATCC 10240 after 24 hrs by micro dilution method; type: functional; conditions: ATCC 10240, 24 h; outline: as §1
Listeria monocytogenes [4] = experiment: Antibacterial activity against Listeria monocytogenes NCTC 7973 after 24 hrs by micro dilution method; type: functional; conditions: NCTC 7973, 24 h; outline: as §1
Pseudomonas aeruginosa [5] = experiment: Antibacterial activity against Pseudomonas aeruginosa ATCC 27853 after 24 hrs by micro dilution method; type: functional; conditions: ATCC 27853, 24 h; outline: as §1
Enterobacter cloacae [6] = experiment: Antibacterial activity against Enterobacter cloacae human isolate after 24 hrs by micro dilution method; type: functional; outline: as §1
Salmonella typhimurium [7] = experiment: Antibacterial activity against Salmonella Typhimurium ATCC 13311 after 24 hrs by micro dilution method; type: functional, Salmonella enterica subsp. enterica serovar Typhimurium; conditions: Salmonella enterica, ATCC 13311, 24 h; outline: as §1
Escherichia coli [8] = experiment: Antibacterial activity against Escherichia coli ATCC 35210 after 24 hrs by micro dilution method; type: functional; conditions: ATCC 35210, 24 h; outline: as §1
Staphylococcus aureus [9] = experiment: Antibacterial activity against Staphylococcus aureus ATCC 6538 treated for 24 hrs followed by sub-cultivated for 72 hrs by micro dilution method; type: functional
Outline: (§2)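 2 µl from each well was serially subcultured into 100 µl fresh broth per well and incubated a further 72 h. MBC is the lowest concentration with no visible growth, taken as 99.5% killing of the original inoculum. Streptomycin and ampicillin were the positive controls.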

Bacillus cereus [10] = experiment: Antibacterial activity against Bacillus cereus clinical isolate treated for 24 hrs followed by sub-cultivated for 72 hrs by micro dilution method; type: functional; outline: as §2
Micrococcus flavus [11] = experiment: Antibacterial activity against Micrococcus flavus ATCC 10240 treated for 24 hrs followed by sub-cultivated for 72 hrs by micro dilution method; type: functional; outline: as §2
Listeria monocytogenes [12] = experiment: Antibacterial activity against Listeria monocytogenes NCTC 7973 treated for 24 hrs followed by sub-cultivated for 72 hrs by micro dilution method; type: functional; outline: as §2
Pseudomonas aeruginosa [13] = experiment: Antibacterial activity against Pseudomonas aeruginosa ATCC 27853 treated for 24 hrs followed by sub-cultivated for 72 hrs by micro dilution method; type: functional; outline: as §2
Enterobacter cloacae [14] = experiment: Antibacterial activity against Enterobacter cloacae human isolate treated for 24 hrs followed by sub-cultivated for 72 hrs by micro dilution method; type: functional; outline: as §2
Salmonella typhimurium [15] = experiment: Antibacterial activity against Salmonella Typhimurium ATCC 13311 treated for 24 hrs followed by sub-cultivated for 72 hrs by micro dilution method; type: functional, Salmonella enterica subsp. enterica serovar Typhimurium; conditions: Salmonella enterica; outline: as §2
Escherichia coli [16] = experiment: Antibacterial activity against Escherichia coli ATCC 35210 treated for 24 hrs followed by sub-cultivated for 72 hrs by micro dilution method; type: functional; outline: as §2
Talaromyces funiculosus [17] = experiment: Antifungal activity against Penicillium funiculosum ATCC 36839 after 72 hrs by serial dilution method; type: functional; conditions: ATCC 36839, 72 h
Outline: (§3)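 Modified microdilution MIC. Spores were washed from malt agar cultures with sterile 0.85% saline containing 0.1% Tween 80 and adjusted to about 1.0 × 10^5 per 100 µl well in malt broth. Compounds were dissolved in DMSO (1 mg/ml). Plates incubated 72 h at 28 °C. MIC is the lowest concentration with no visible growth under a binocular microscope. Bifonazole and ketoconazole were the references.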

Penicillium ochrochloron [18] = experiment: Antifungal activity against Penicillium ochrochloron ATCC 9112 after 72 hrs by serial dilution method; type: functional; conditions: ATCC 9112, 72 h; outline: as §3
Trichoderma viride [19] = experiment: Antifungal activity against Trichoderma viride IAM 5061 after 72 hrs by serial dilution method; type: functional; conditions: IAM 5061, 72 h; outline: as §3
Aspergillus fumigatus [20] = experiment: Antifungal activity against Aspergillus fumigatus human isolate after 72 hrs by serial dilution method; type: functional; outline: as §3
Aspergillus niger [21] = experiment: Antifungal activity against Aspergillus niger ATCC 6275 after 72 hrs by serial dilution method; type: functional; conditions: ATCC 6275, 72 h; outline: as §3
Aspergillus flavus [22] = experiment: Antifungal activity against Aspergillus flavus ATCC 9643 after 72 hrs by serial dilution method; type: functional; conditions: ATCC 9643, 72 h; outline: as §3
Aspergillus versicolor [23] = experiment: Antifungal activity against Aspergillus versicolor ATCC 11730 after 72 hrs by serial dilution method; type: functional; conditions: ATCC 11730, 72 h; outline: as §3
Fulvia fulva [24] = experiment: Antifungal activity against Fulvia fulva after 72 hrs by serial dilution method; type: functional; outline: as §3
Talaromyces funiculosus [25] = experiment: Antifungal activity against Penicillium funiculosum ATCC 36839 treated for 72 hrs followed by sub-cultivated for 5 days by serial dilution method; type: functional
Outline: (§4)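 MFC obtained after the 72 h, 28 °C malt-broth microdilution (spore inoculum about 1.0 × 10^5 per well, compounds from 1 mg/ml DMSO). 2 µl was serially subcultured into 100 µl broth per well and incubated a further 5 days at 28 °C. MFC is the lowest concentration with no visible growth, taken as 99.5% killing of the original inoculum.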

Penicillium ochrochloron [26] = experiment: Antifungal activity against Penicillium ochrochloron ATCC 9112 treated for 72 hrs followed by sub-cultivated for 5 days by serial dilution method; type: functional; outline: as §4
Trichoderma viride [27] = experiment: Antifungal activity against Trichoderma viride IAM 5061 treated for 72 hrs followed by sub-cultivated for 5 days by serial dilution method; type: functional; outline: as §4
Aspergillus fumigatus [28] = experiment: Antifungal activity against Aspergillus fumigatus human isolate treated for 72 hrs followed by sub-cultivated for 5 days by serial dilution method; type: functional; outline: as §4
Aspergillus niger [29] = experiment: Antifungal activity against Aspergillus niger ATCC 6275 treated for 72 hrs followed by sub-cultivated for 5 days by serial dilution method; type: functional; outline: as §4
Aspergillus flavus [30] = experiment: Antifungal activity against Aspergillus flavus ATCC 9643 treated for 72 hrs followed by sub-cultivated for 5 days by serial dilution method; type: functional; outline: as §4
Aspergillus versicolor [31] = experiment: Antifungal activity against Aspergillus versicolor ATCC 11730 treated for 72 hrs followed by sub-cultivated for 5 days by serial dilution method; type: functional; outline: as §4
Fulvia fulva [32] = experiment: Antifungal activity against Fulvia fulva treated for 72 hrs followed by sub-cultivated for 5 days by serial dilution method; type: functional; outline: as §4

| MIC (Staphylococcus aureus [1]) | MIC (Bacillus cereus [2]) | MIC (Micrococcus flavus [3]) | MIC (Listeria monocytogenes [4]) | MIC (Pseudomonas aeruginosa [5]) | MIC (Enterobacter cloacae [6]) | MIC (Salmonella typhimurium [7]) | MIC (Escherichia coli [8]) | MIC (Talaromyces funiculosus [17]) | MIC (Penicillium ochrochloron [18]) | MIC (Trichoderma viride [19]) | MIC (Aspergillus fumigatus [20]) | SMILES | MBC (Staphylococcus aureus [9]) | MBC (Bacillus cereus [10]) | MBC (Micrococcus flavus [11]) | MBC (Listeria monocytogenes [12]) | MBC (Pseudomonas aeruginosa [13]) | MBC (Enterobacter cloacae [14]) | MBC (Salmonella typhimurium [15]) | MBC (Escherichia coli [16]) | also measured |
| --- | --- | --- | --- | --- | --- | --- | --- | --- | --- | --- | --- | --- | --- | --- | --- | --- | --- | --- | --- | --- | --- |
| 480 µM (≈ 199 µg/mL) | 240 µM (≈ 99.5 µg/mL) | 240 µM (≈ 99.5 µg/mL) | 240 µM (≈ 99.5 µg/mL) | 480 µM (≈ 199 µg/mL) | 240 µM (≈ 99.5 µg/mL) | 240 µM (≈ 99.5 µg/mL) | 480 µM (≈ 199 µg/mL) | 120 µM (≈ 49.7 µg/mL) | 120 µM (≈ 49.7 µg/mL) | 60 µM (≈ 24.9 µg/mL) | 120 µM (≈ 49.7 µg/mL) | CCCCNc1nnc(Cc2cc(OC)c(OC)cc2S(=O)(=O)N(C)C)s1 | 480 µM (≈ 199 µg/mL) | 240 µM (≈ 99.5 µg/mL) | 480 µM (≈ 199 µg/mL) | 480 µM (≈ 199 µg/mL) | 480 µM (≈ 199 µg/mL) | 240 µM (≈ 99.5 µg/mL) | 240 µM (≈ 99.5 µg/mL) | 480 µM (≈ 199 µg/mL) | MIC (Aspergillus niger [21]): 60 µM (≈ 24.9 µg/mL); MIC (Aspergillus flavus [22]): 120 µM (≈ 49.7 µg/mL); MIC (Aspergillus versicolor [23]): 120 µM (≈ 49.7 µg/mL); MIC (Fulvia fulva [24]): 60 µM (≈ 24.9 µg/mL); MFC (Talaromyces funiculosus [25]): 240 µM (≈ 99.5 µg/mL); MFC (Penicillium ochrochloron [26]): 240 µM (≈ 99.5 µg/mL); MFC (Trichoderma viride [27]): 120 µM (≈ 49.7 µg/mL); MFC (Aspergillus fumigatus [28]): 240 µM (≈ 99.5 µg/mL); MFC (Aspergillus niger [29]): 120 µM (≈ 49.7 µg/mL); MFC (Aspergillus flavus [30]): 240 µM (≈ 99.5 µg/mL); MFC (Aspergillus versicolor [31]): 240 µM (≈ 99.5 µg/mL); MFC (Fulvia fulva [32]): 120 µM (≈ 49.7 µg/mL) |
| 280 µM (≈ 99.8 µg/mL) | 280 µM (≈ 99.8 µg/mL) | 560 µM (≈ 200 µg/mL) | 420 µM (≈ 150 µg/mL) | 420 µM (≈ 150 µg/mL) | 700 µM (≈ 249 µg/mL) | 420 µM (≈ 150 µg/mL) | 280 µM (≈ 99.8 µg/mL) | 140 µM (≈ 49.9 µg/mL) | 140 µM (≈ 49.9 µg/mL) | 30 µM (≈ 10.7 µg/mL) | 140 µM (≈ 49.9 µg/mL) | CNc1nnc(Cc2cc(OC)c(OC)cc2S(=O)(=O)N(C)C)o1 | 280 µM (≈ 99.8 µg/mL) | 280 µM (≈ 99.8 µg/mL) | 840 µM (≈ 299 µg/mL) | 420 µM (≈ 150 µg/mL) | 560 µM (≈ 200 µg/mL) | 840 µM (≈ 299 µg/mL) | 420 µM (≈ 150 µg/mL) | 420 µM (≈ 150 µg/mL) | MIC (Aspergillus niger [21]): 140 µM (≈ 49.9 µg/mL); MIC (Aspergillus flavus [22]): 140 µM (≈ 49.9 µg/mL); MIC (Aspergillus versicolor [23]): 140 µM (≈ 49.9 µg/mL); MIC (Fulvia fulva [24]): 280 µM (≈ 99.8 µg/mL); MFC (Talaromyces funiculosus [25]): 280 µM (≈ 99.8 µg/mL); MFC (Penicillium ochrochloron [26]): 450 µM (≈ 160 µg/mL); MFC (Trichoderma viride [27]): 140 µM (≈ 49.9 µg/mL); MFC (Aspergillus fumigatus [28]): 280 µM (≈ 99.8 µg/mL); MFC (Aspergillus niger [29]): 450 µM (≈ 160 µg/mL); MFC (Aspergillus flavus [30]): 450 µM (≈ 160 µg/mL); MFC (Aspergillus versicolor [31]): 450 µM (≈ 160 µg/mL); MFC (Fulvia fulva [32]): 450 µM (≈ 160 µg/mL) |
